# Compounds with a hit are over-represented: about 6.4% of the library has one in this group of screens.
# HUVEC prolif 384: inhibitors of HUVEC proliferation, primary screen, cell-based, 384-well | CellTiter-Glo luminescence, 72 h; stronger effect = lower value | viability, % at 10 µM (by protocol) | 86,000 compounds, 1.1% hits | AID 648, 2007;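 active = viability at or below 30%; inactive = viability above 30%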;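 also: 100% = median luminescence of DMSO-only cell control wells on each plate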
# Fibroblast inh: antiproliferative effect on LL 47 fibroblasts – human, LL 47 cells, CellTiter-Glo luminescence, primary screen. LL 47 human lung fibroblast viability, ATP luminescence; stronger effect = lower value. viability, % at 10 µM. 85,000 compounds, 1.1% hits;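 active = viability at or below 50% in the single dose screen; inactive = viability above 50%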;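 also: compound exposure lasted 72 h before the ATP readout; 100% = median luminescence of untreated cell-only wells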
#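 Signal: luminescent ATP detection, CellTiter-Glo; assay system: LL 47 human lung fibroblasts; input: 1,150 cells/well; incubation: overnight cell rest, 72 h compound treatment at 37 °C; measure: % viability versus median cells-only luminescence; medium: IMEM growth medium with 15% fetal bovine serum; dosing: compound addition at 0.1% DMSO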
# Jurkat tox 60K: cytotoxicity toward Jurkat T cells, primary screen, cytotoxicity control, cell-based, Jurkat E6.1, 60K MLSMR library; Jurkat E6.1 viability, ATP luminescence, 48 h; 56,000 compounds, 1.2% hits; inhibition, % at 4 µM;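 active = inhibition above the mean inhibition of all tested compounds plus 3 SD, cut at about 28% in these data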
# H69AR growth 86K: proliferation blockers of H69AR lung cancer cells, primary screen, cell-based, human, 86K library. viability, % at 10 µM. H69AR lung tumor viability, ATP luminescence, 72 h; stronger effect = lower value. 85,000 compounds, 6% hits. AID 598, 2007;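 active = viability at or below 40%; inactive = viability above 40%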;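 also: multidrug resistant small cell line overexpressing MRP-1 efflux transporter; 100% = mean luminescence of untreated control wells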
# The depositor's hits bear a star; / = no result shown.
SMILES,HUVEC prolif 384,Fibroblast inh,Jurkat tox 60K,H69AR growth 86K
Cc1ccc(OCC(=O)Nc2oc(-c3ccccc3)c(-c3ccccc3)c2C#N)cc1,75,98,/,28*
O=C(c1ccc2c(=O)n(C3CCCC3)c(=S)[nH]c2c1)N1CCc2ccccc21,89,88,/,57
CCN(CC)S(=O)(=O)c1ccc(NC(=O)COc2c(OC)cccc2OC)cc1,92,98,1,77
CCOC(=O)c1cccc(NC(=O)Cn2c(CC(=O)N3CCCC3)nc3ccccc32)c1,94,95,1,102
O=C(c1ccc(Cl)c(S(=O)(=O)NCc2ccco2)c1)N1CCN(c2ccccc2F)CC1,73,81,/,21*
Cc1cc(C)c2nc(SCC(=O)N3CC(=O)Nc4ccccc43)c(C#N)cc2c1,43,63,/,24*
COc1ccc(-c2n[nH]c(C(F)(F)F)c2-c2cc3ccccc3o2)c(O)c1,12*,79,/,11*
COc1ccc(CC(=O)n2nc(-c3ccc(Cl)cc3)nc2NCc2ccco2)cc1,75,81,/,30*
CCOC(=O)/C=C(\C)Sc1cc(=O)oc2ccccc12,49,86,14,13*
COc1ccc(OC)c(-n2nnnc2SCC(=O)O)c1,98,93,/,105
N#Cc1nc(N2CCCCC2)nc(N2CCOCC2)n1,100,81,42*,85
CCOC(=O)SC1=N/C(=C\c2ccc(N(C)C)cc2)C(=O)S1,87,108,7,27*
Cc1ccc(NS(=O)(=O)c2ccc(NC(=O)c3ccc(Br)o3)cc2)c(C)c1,69,98,-1,74
CCn1c(SCC(=O)N2c3ccccc3CCc3ccccc32)nc2c1c(=O)n(C)c(=O)n2C,94,99,6,14*
CSc1nc(N)nc(SCCS(=O)(=O)c2ccc(Cl)cc2)c1C#N,72,88,4,2.5*
CCOC(=O)CSc1nnc(CNC(=O)c2ccc(OC)cc2)n1C1CCCCC1,109,98,-11,99
CC1CCN(S(=O)(=O)c2ccc(S(=O)(=O)NCC3COCCO3)cc2)CC1 (configuration not stated),87,99,2,96
CCOC(=O)NC1(NC2CCCCC2)Oc2ccccc2O1,89,/,4,21*
O=C(CN(C(=O)CSc1nnc(COc2ccccc2)o1)c1ccc(F)cc1)NC1CCCCC1,/,/,-7,/
O=c1oc2ccccc2n1CSC1=NCCS1,54,85,12,21*
COc1ccc(C(=O)Nc2sc3c(c2C(=O)NCc2ccco2)CCCC3)cc1OC,67,86,/,36*
CCOC(=O)Nc1ccc(S(=O)(=O)NCc2ccccc2)cc1,101,95,5,/
O=c1c2[nH]c3ccccc3c2ncn1CCN1CCOCC1,100,103,-10,96
CCOc1ccc2nc(Nc3nc4c(c(=O)[nH]3)CCC4)nc(C)c2c1,92,103,-6,92
O=C(/C=C/c1ccc(Cl)c(Cl)c1)n1cccn1,79,86,/,10*
SMILES,HUVEC prolif 384,Fibroblast inh,Jurkat tox 60K,H69AR growth 86K
CC(C)(CO)NCc1ccccc1OCC(=O)Nc1ccccc1,95,96,4,89
Clc1cccc(COn2c(-c3ccc(Cl)cc3Cl)nc3ncccc32)c1,68,86,/,103
O=C1c2oc3ccc(Cl)cc3c(=O)c2C(c2cccc(Br)c2)N1CCO (configuration not stated),109,103,-5,26*
COc1ccccc1N1CCN(C(=O)c2ccc(Cl)c(S(=O)(=O)NCc3ccco3)c2)CC1,55,68,/,23*
O=c1n(Cc2ccc(Cl)cc2)c2sc3c(c2c2ncnn12)CCCC3,92,92,-10,98
O=C(Cn1cnc2c(nnn2Cc2ccc(Cl)cc2)c1=O)NCc1ccco1,92,100,10,76
Cc1ccc(C(=O)Nc2ncnc3sc4c(c23)CCCCC4)cc1,78,84,/,31*
CCOC(=O)c1[nH]c(C)c(C(=O)C(C)C)c1C,99,95,/,98
NC(=O)/C(=N\OC(=O)c1ccco1)c1nc(-c2ccc(Br)cc2)cs1,53,97,/,62
O=C(CS(=O)(=O)c1ccccc1)N1CCCCCC1,88,98,-1,103
Oc1c(C(Nc2nc3ccccc3s2)c2ccco2)ccc2cccnc12 (configuration not stated),4.5*,17*,62*,44
Cn1c(=O)cc(SCC(=O)NCC2COc3ccccc3O2)c2ccccc21 (configuration not stated),102,40*,4,83
Cc1ccsc1C(=O)N1CC(=O)Nc2ccccc21,89,93,10,30*
CCOC(=O)C1CCN(C(=O)CN(c2cc(OC)ccc2OC)S(=O)(=O)c2ccccc2)CC1,95,/,-1,96
CCOC(=O)Nc1c(C(=O)OC)[nH]c2cc(OC)ccc12,72,88,43*,18*
O=C(Nc1ccc(N2CCCC2)cc1)C(Cl)c1ccccc1 (configuration not stated),97,92,/,22*
Cn1c2ccccc2c2c(C(=O)N3CCN(c4ccccc4)CC3)cn(C3CCCC3)c(=O)c21,72,100,/,72
O=C1C2C3C=CC(C3)C2C(=O)N1CC1CCCO1 (configuration not stated),92,103,-6,97
O=C(Nc1ccc(S(=O)(=O)N2CCOCC2)cc1)c1ccc(Cl)cc1,/,/,10,/
COCCNC(=O)c1cc2oc3ccccc3c2n1C,98,110,/,92
COc1ccc(CNC(=O)C(c2ccc(C)o2)N(C(=O)c2csnn2)c2ccc(C(C)C)cc2)cc1 (configuration not stated),107,99,/,38*
CC(C)(C)c1nn(-c2ccccc2)c2[nH]c(=O)c(CNCc3ccco3)cc12,44,100,-1,7.8*
CC(C)Cn1c(=O)c(C(=O)Nc2ccncc2)c(O)c2ccccc21,62,65,2,9.8*
CCOC(=O)C1=C(C)Nc2ccc(C)cc2S1,80,98,/,104
Nc1c(Br)cc2oc(-c3ccccc3)nc2c1Br,83,81,/,22*
SMILES,HUVEC prolif 384,Fibroblast inh,Jurkat tox 60K,H69AR growth 86K
Cc1ccc(-c2nnn(CC(=O)N(Cc3cccs3)C(C(=O)NC3CCCC3)c3ccncc3)n2)cc1 (configuration not stated),76,64,/,29*
CCOc1c(OC)cccc1C1CC(=O)Nc2cc3c(cc21)OCCO3 (configuration not stated),77,96,9,15*
Nc1ccc(S(=O)(=O)N2CCCc3ccccc32)cc1,90,90,2,58
COc1ccc(NC(=O)CC2C(=O)N(c3cccc(OC)c3)C(=O)N2CCC(C)C)cc1 (configuration not stated),91,92,/,79
Nc1c(C(=O)NCCN2CCOCC2)c2nc3ccccc3nc2n1CCc1ccccc1F,43,92,-6,26*
CCOC(=O)CSc1nc2ccc(C)cc2cc1C#N,106,106,/,82
